# Data taken from article PMC11425819 (ACS Omega, 2024).
# Tests used:
# H9C2 cells [1] = assay: mPTP opening; assay type: cell-based, rat; conditions: 10 μM, 12 h pretreatment, H/R, compared with H/R alone, at least four independent experiments
# Summary of the method: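 H9C2 cells were pretreated 12 h with test compound (10 μM), then given 6 h hypoxia alone or H/R; an autophagy inducer (10 μM) served as comparator. Cells were loaded with calcein (2 μM) and CoCl2 (1 mM) in HBSS/Ca2+ for 15 min at 37 °C. Co2+ quenches cytosolic calcein, so retained mitochondrial calcein fluorescence indicates a closed mPTP.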
# H9C2 cells [2] = assay: Mitochondrial morphology analysis; assay type: cell-based, rat; conditions: 10 μM, vs H/R alone
# Summary of the method: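 H9C2 cells were pretreated 12 h with test compound (10 μM), then given 6 h hypoxia and 4 h reoxygenation in 10% FBS DMEM/F12. Cells were stained with MitoTracker and imaged by laser-scanning microscopy (60× oil). Mitochondria were scored as tubular, intermediate or fragmented. The value is the percentage of cells with intermediate or fragmented mitochondria, from 100 cells per experiment over four independent experiments (SEM).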
Compound,mitochondrial calcein fluorescence (mPTP opening) (H9C2 cells [1]),fragmented mitochondrial appearance after H/R (H9C2 cells [2])
CO[C@H]1C[C@@H]2CC[C@@H](C)[C@@](O)(O2)C(=O)C(=O)N2CCCC[C@H]2C(=O)O[C@H]([C@H](C)C[C@@H]2CC[C@@H](O)[C@H](OC)C2)CC(=O)[C@H](C)/C=C(\C)[C@@H](O)[C@@H](OC)C(=O)[C@H](C)C[C@H](C)/C=C/C=C/C=C/1C [rapamycin],considerably higher,
CC1(C)CC(NC(=O)C[P+](c2ccccc2)(c2ccccc2)c2ccccc2)CC(C)(C)N1[O] [Mito-Tempo],,attenuated the fragmented mitochondrial appearance
